Screens deposited in PubChem by several laboratories.
The list is not random: actives were taken first. Their share in the collection is about 3.4%.
RORa activator: activators of human nuclear receptor RORA. P35398. CHO-K1 Gal4-RORA LBD luciferase reporter, luminescence; percent increase over mock-subtracted basal signal. activation, % at 10 µM. hit rate 1.5% among 65,000;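 active = activation above the mean of all tested compounds plus 3 SD, cut at about 49% in these data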;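 note: 0% = DMSO-treated RORA cells and 100% = added signal equal to DMSO minus mock-transfected cells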
ROCK2 inh: ROCK2 (human) kinase inhibition; O75116; purified ROCK2, Kinase-Glo ATP depletion luminescence; inhibition, % at 6 µM; hit rate 0.35% among 60,000; AID 604;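 active = inhibition above the screen-wide mean inhibition plus 3 SD, cut at about 18% in these data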;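 note: plate controls were DMSO wells for no effect and Y-27632 control wells after no-enzyme background subtraction for full effect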
JNK3 inh: blocks human JNK3 kinase activity. inhibition, % at 8 µM. hit rate 0.61% among 60,000. purified JNK3 kinase activity, HTS. AID 746. P53779; in the data active = inhibition above about 17%;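 note: 0% = DMSO and 100% = reference inhibitor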
PKA kinase inh: blocks human protein kinase A activity; PKA Kemptide phosphorylation, Kinase-Glo ATP luminescence; inhibition, % at 6 µM; AID 524; hit rate 0.1% among 65,000; P17612;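 active = inhibition above the screen-wide mean inhibition plus 3 SD, cut at about 21% in these data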
SF1 activator: SF-1 (human) activation. Q13285. CHO-K1 Gal4-SF-1 LBD luciferase reporter; % increase over DMSO SF-1-specific signal. activation, % at 10 µM. hit rate 1.9% among 65,000. AID 522;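 active = activation above the mean activation of all tested compounds plus 3 SD, cut at about 50% in these data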
Target sequence (Q13285 whole entry, looked up, the tested form may be a part): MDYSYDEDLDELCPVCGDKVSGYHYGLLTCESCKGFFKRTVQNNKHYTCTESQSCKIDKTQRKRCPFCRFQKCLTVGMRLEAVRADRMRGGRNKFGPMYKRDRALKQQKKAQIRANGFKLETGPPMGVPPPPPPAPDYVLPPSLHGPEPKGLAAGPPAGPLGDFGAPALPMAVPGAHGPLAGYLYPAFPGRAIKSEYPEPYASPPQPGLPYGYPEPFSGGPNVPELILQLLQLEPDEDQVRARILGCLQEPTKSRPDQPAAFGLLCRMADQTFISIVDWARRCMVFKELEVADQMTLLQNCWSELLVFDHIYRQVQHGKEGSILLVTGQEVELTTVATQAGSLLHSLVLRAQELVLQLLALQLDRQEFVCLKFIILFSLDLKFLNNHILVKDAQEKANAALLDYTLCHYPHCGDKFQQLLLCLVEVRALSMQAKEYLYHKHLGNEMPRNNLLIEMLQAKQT
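Assay system: CHO-K1 cells co-transfected with Gal4 DBD–human SF-1 LBD, 5xGal4 luciferase reporter; doses: 10 µM only; incubation: 20 h compound exposure at 37 °C after 1 h cell settling; signal: luciferase light emission; evaluation: percent activation versus DMSO; repeats: one test per compound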
WNV protease inh: blocks West Nile virus NS2B-NS3 protease activity. WNV NS2B-NS3 protease, fluorogenic substrate Ex360/Em465; stronger effect = lower value. z-score (concentration not given with the values). hit rate 0.18% among 65,000; in the data active = z-score below about -3
The depositor's hits bear a star; . = no result given.

SMILES	RORa activator	ROCK2 inh	JNK3 inh	PKA kinase inh	SF1 activator	WNV protease inh
C=CCc1ccc(OCC(O)CN2CCCCC2C)c(OC)c1 (stereo not given)	14.2	2.3	1.2	1.0	19.7	-0.75
CCOC(=O)c1[nH]c(C)c(C(=O)Nc2ccccc2C)c1C	80.6*	4.0	-0.1	0.4	26.1	0.4
CCOC(=O)c1c(C)[nH]c(C(=O)COC(=O)c2oc3ccc(OC)cc3c2C)c1C	-2.1	5.7	0.2	5.7	-3.9	-1.09
Cc1ccnc(NC(=O)CCC(=O)N(CC(=O)NC2CCCCC2)Cc2ccc3c(c2)OCO3)c1	-25.9	0.2	1.6	-3.7	8.7	-0.44
COc1ccc(NC(=O)c2cnc3ccccn3c2=O)cc1OC	52.8*	3.9	1.5	1.0	18.1	-0.82
COCCNc1ncnc2c1cnn2-c1ccc(Cl)cc1	53.7*	4.4	-7.5	2.2	68.0*	1.27
CC(=O)N(C)c1ccc(NC(=O)c2ccccc2C(=O)O)cc1	2.9	-1.2	-1.5	-3.0	-0.4	0.31
O=C1CSC(c2cccs2)N1c1ccccc1 (stereo not given)	-12.4	2.6	2.9	-2.7	-11.8	-0.93
COC(=O)c1ccc(Cn2cnc3ccccc3c2=O)cc1	22.6	.	.	7.4	-0.7	-0.46
CCCOc1ccc(Cc2nc(N)nc(N)n2)cc1	-20.2	2.6	1.2	10.0	-20.7	1.71
Oc1ccccc1-c1cc(-c2ccccc2Cl)[nH]n1	-6.6	14.3	10.9	5.5	19.9	-0.32
CC(Sc1ccccn1)C(=O)Nc1ccccc1 (stereo not given)	33.7	-2.0	5.3	-2.9	57.1*	0.39
Cc1csc2nc(CSc3nc4ccccc4o3)c(Br)n12	34.4	5.9	1.2	11.9	61.1*	0.83
Cn1c(C(=O)N2CCCC(C(=O)O)C2)cc2sccc21 (stereo not given)	-6.4	2.7	0.1	3.6	21.7	1.19
N#CCSc1nc2c(cc1C#N)CCCC2	-5.2	0.4	12.2	-0.4	-1.3	0.36
CC(C)CCNC(=O)CN(Cc1ccc2c(c1)OCO2)C(=O)Cn1nnc(-c2cccs2)n1	34.7	0.7	-2.2	1.7	10.1	-0.56
COc1ccc(C(=O)Nc2ccc3oc(-c4cccc(F)c4)nc3c2)cc1OC	2.3	3.0	9.5	-6.0	11.8	-0.53
COc1ccccc1-c1nnc(Nc2nc3c(OC)cccc3s2)o1	-42.3	0.0	-0.3	7.5	-67.0	0.79
OC1(c2cccc(C(F)(F)F)c2)CCN(c2ccc(-c3ccccc3)nn2)CC1	66.1*	.	.	3.9	38.3	-0.96
Cc1ccc(-c2nnc3c4ccccc4c(C)nn23)cc1NC(=O)c1ccco1	9.7	3.2	8.4	9.8	17.9	0.12
COCCCNc1oc(-c2ccccc2OC)nc1C#N	-0.3	1.5	5.5	3.5	-7.3	-0.13
c1ccc(-c2n[nH]c3ccccc23)cc1	1.1	-5.7	84.5*	8.6	4.3	0.37
Cc1ccc2c(COC(=O)c3cnc(C)cn3)cc(=O)oc2c1	-21.7	5.2	2.5	9.6	-7.5	0.83
Cc1nc(CC(=O)c2c(C)cc(O)cc2O)cs1	-10.8	1.5	-1.5	6.9	-1.0	-0.61
O=C(Nc1nc(-c2ccccc2)ns1)c1cccs1	34.1	4.7	0.7	0.6	75.5*	-0.18
SMILES	RORa activator	ROCK2 inh	JNK3 inh	PKA kinase inh	SF1 activator	WNV protease inh
O=C(NCCc1ccccc1)C1CCCN(C(=O)NC2CCCCC2)C1 (stereo not given)	-20.0	4.2	-12.0	1.3	-5.7	-1.06
O=C1C2C3C=CC(C3)C2C(=O)N1c1ccc(-c2nc3ccccc3o2)cc1 (stereo not given)	72.8*	5.0	-0.6	14.4	40.6	0.34
O=C(Nc1cc2nn(-c3ccccc3)nc2cc1Cl)c1ccco1	25.4	4.9	-4.0	1.8	72.7*	-0.21
Clc1ccccc1-c1nn2c(-c3ccncc3)nnc2s1	-30.4	19.1*	6.9	17.6	8.4	-0.49
CC1CCc2nc(N)c(C#N)c(-c3ccncc3)c2C1 (stereo not given)	-17.5	4.9	17.1*	1.5	1.1	-0.21
CC(C)(C)c1cc(NC(=O)c2cccnc2)no1	37.1	1.5	-3.5	8.6	75.2*	-1.15
Fc1ccc(CSc2nnc(-c3cccs3)o2)cc1	25.2	3.3	9.2	11.0	43.0	0.97
CCNC(=O)NC(=O)COc1ccccc1C#N	18.7	4.0	2.1	7.2	54.4*	-0.01
COCc1c(C(N)=O)nnn1-c1nonc1N	4.0	6.1	3.8	6.0	-2.2	-0.71
OCCOCCNc1ncnc2c1cnn2-c1ccc(Cl)cc1	6.8	-5.3	0.7	2.3	64.1*	0.31
CCOC(=O)c1ccc(Cn2cnc3ccccc3c2=O)cc1	-13.1	2.0	39.2*	6.7	8.2	0.52
O=C(Nc1cccnc1)C1CCCN(S(=O)(=O)c2cccc3nsnc23)C1 (stereo not given)	9.2	2.3	1.8	12.9	15.9	0.7
CCOC(=O)c1cnc2c(-c3ccccc3)cnn2c1N	-4.6	-0.5	1.2	4.5	52.4*	-0.32
CSCCNC(=O)c1ccc(C(C)(C)C)cc1	73.1*	-2.1	-10.7	1.3	72.7*	0.33
Cc1cc(Cl)ccc1OCc1nc(-c2ccc(O)cc2)n[nH]1	-5.6	27.2*	2.2	6.3	-1.9	-0.76
CC(C)(C)C(=O)Oc1cc(N)n(S(=O)(=O)c2ccccc2)n1	-12.2	4.6	-3.3	1.8	-22.9	-0.63
Cc1ccc(C)c(-n2c(CNc3ccc(F)cc3)nnc2SCC(N)=O)c1	21.7	5.0	4.4	7.1	0.8	-1.84
CCOC(=O)c1oc2ccc(CNCCO)c(Cl)c2c1C	19.1	-1.8	5.1	6.2	66.0*	-0.26
O=C(NCc1ccc2c(c1)OCO2)c1cccc2c1C(=O)N(C1CCCCC1)C2	-10.7	4.0	6.4	1.3	-0.8	-0.35
CC(=O)Nc1ccc2nc(-c3cccnc3)[nH]c2c1	20.2	.	.	3.5	11.6	0.93
COc1ccc(/C=C/C2=NC(=C\N(C)C)/C(=O)O2)cc1	23.1	6.8	-4.4	8.1	50.5*	-0.4
OCCOCCNc1ncnc2c1cnn2-c1ccccc1	-4.8	2.7	-3.2	4.4	45.9	0.53
CN(c1ccccc1)S(=O)(=O)c1ccc(C(=O)Nc2nccs2)cc1	-0.3	4.8	-7.0	8.3	20.0	-0.15
COCCOC(=O)c1[nH]c2c(c1C)C(=O)CC(c1cc(OC)ccc1OC)C2 (stereo not given)	75.1*	3.1	0.9	-1.2	6.8	-0.3
CCOC(=O)/C(C(C)=O)=C1\OC(=O)c2ccccc21	-6.3	2.4	2.0	0.9	-16.1	-0.55
CCc1ccc(N2CC(C(=O)Nc3nccs3)CC2=O)cc1 (stereo not given)	-2.1	6.3	-0.4	11.3	5.9	-0.7
N#Cc1c(N)nc(SCc2ccncc2)c(C#N)c1-c1cccs1	11.6	4.1	20.5*	0.6	-0.8	-0.83
